Assay results reported in article PMC10203381 (Plant Communications, 2022).

Columns and labels:
[1] = system: MEP pathway intermediates in N. benthamiana leaves; type: in vivo, Nicotiana benthamiana; details: leaves infiltrated with SlDXS1, FSM 200 μM or NF 40 μM, 5 dpi; for Metabolite concentration DXP: control 7.69; for Metabolite concentration MEP: control 351.35; for Metabolite concentration MEcPP: control 671.68
SlDXS1-GFP = type: in vivo, Nicotiana benthamiana; details: 3 dpi; for number of fluorescent spots (SlDXS1-GFP aggregates) per chloroplast: FSM 200 μM or NF 40 μM, compared with untreated controls
Procedure, shortened: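 Agrobacterium GV3101 carrying SlDXS1-GFP was resuspended to OD600 0.8 in 10 mM MgCl2, 10 mM MES, 150 μM acetosyringone, pH 5.6. It was held 1.5 h at 28°C, then mixed 9:1 with an HcPro silencing-suppressor strain. FSM 200 μM, NF 40 μM or water was added before infiltrating leaves of 4-week-old plants. At 3 dpi, confocal imaging used 488 nm excitation and BP515-525 emission alongside chlorophyll fluorescence. Chloroplast and GFP-dot areas were measured from ≥7 images of different leaves, shown as mean and SD.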

N. benthamiana leaves = experiment: Leaf bleaching after infiltration with inhibitors; type: in vivo, Nicotiana benthamiana; details: FSM 200 μM or NF 40 μM in the agroinfiltration mixture; observed at 5 dpi
Procedure, shortened: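 Leaves of 4-week-old plants were agroinfiltrated with an SlDXS1 construct plus an HcPro silencing suppressor (9:1). FSM 200 μM, NF 40 μM or water was included in the infiltration mixture. Bleaching was scored visually at 5 dpi.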

SlDXS1 [2] = type: in vivo, Nicotiana benthamiana; details: FSM 200 μM or NF 40 μM; 5 dpi; compared with mock-treated controls
Procedure, shortened: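 Agrobacterium GV3101 carrying untagged SlDXS1 at OD600 0.8 in MES/MgCl2/acetosyringone buffer, pH 5.6, was mixed 9:1 with an HcPro strain. FSM 200 μM, NF 40 μM or water was added before infiltrating 4-week-old leaves. At 5 dpi, about 300 mg of frozen tissue was extracted in TKMES with protease inhibitors and Triton, then cleared at 2800 g, 4°C. Samples in non-denaturing loading buffer were run on 7% SDS-PAGE and blotted with anti-DXS 1:500 overnight at 4°C.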

EcDXS = biological target: T1, EcDXS (Escherichia coli, UniProt P77488); type: cell-based
T1 sequence (P77488 1-620): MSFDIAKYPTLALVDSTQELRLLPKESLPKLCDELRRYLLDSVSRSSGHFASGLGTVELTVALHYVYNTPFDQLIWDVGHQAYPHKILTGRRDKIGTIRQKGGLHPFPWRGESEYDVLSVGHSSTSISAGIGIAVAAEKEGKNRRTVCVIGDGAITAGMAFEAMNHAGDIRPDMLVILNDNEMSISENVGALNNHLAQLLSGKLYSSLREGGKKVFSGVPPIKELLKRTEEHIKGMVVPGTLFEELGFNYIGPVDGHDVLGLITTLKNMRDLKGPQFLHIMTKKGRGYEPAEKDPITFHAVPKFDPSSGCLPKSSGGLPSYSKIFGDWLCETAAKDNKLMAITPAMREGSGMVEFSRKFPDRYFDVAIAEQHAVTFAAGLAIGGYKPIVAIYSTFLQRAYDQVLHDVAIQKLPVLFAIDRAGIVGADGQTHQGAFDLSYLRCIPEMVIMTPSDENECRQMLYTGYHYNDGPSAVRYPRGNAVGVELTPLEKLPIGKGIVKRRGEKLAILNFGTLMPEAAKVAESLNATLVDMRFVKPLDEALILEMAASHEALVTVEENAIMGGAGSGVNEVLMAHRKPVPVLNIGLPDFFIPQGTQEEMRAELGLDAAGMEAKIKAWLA

[3] = system: E. coli EcAB4-10 cells (EcDXS activity)
SlDXS1 [4] = biological target: T2, SlDXS1 (Solanum lycopersicum, UniProt Q9XH50); type: cell-based
T2 sequence (Q9XH50 58-719): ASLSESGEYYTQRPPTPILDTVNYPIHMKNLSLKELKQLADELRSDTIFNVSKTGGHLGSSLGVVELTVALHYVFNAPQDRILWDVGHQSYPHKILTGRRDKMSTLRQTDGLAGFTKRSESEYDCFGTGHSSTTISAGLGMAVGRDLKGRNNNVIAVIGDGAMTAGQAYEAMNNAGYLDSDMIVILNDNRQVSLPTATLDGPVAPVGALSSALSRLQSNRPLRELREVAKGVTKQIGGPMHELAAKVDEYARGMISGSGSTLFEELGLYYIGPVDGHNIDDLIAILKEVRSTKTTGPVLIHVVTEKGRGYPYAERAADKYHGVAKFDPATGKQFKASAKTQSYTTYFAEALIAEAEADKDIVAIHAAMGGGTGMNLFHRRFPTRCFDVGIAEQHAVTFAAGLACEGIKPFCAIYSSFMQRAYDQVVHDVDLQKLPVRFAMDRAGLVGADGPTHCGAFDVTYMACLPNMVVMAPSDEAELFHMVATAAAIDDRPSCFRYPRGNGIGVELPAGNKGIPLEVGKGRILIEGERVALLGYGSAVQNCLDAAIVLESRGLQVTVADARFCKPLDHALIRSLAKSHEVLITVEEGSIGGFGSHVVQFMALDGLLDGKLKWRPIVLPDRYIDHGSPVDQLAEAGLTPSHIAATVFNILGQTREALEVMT

SlDXS1 [5] = biological target: T2, SlDXS1; experiment: Isothermal titration calorimetry; type: binding

Structure (SMILES) | Metabolite concentration DXP [1] | Metabolite concentration MEP [1] | Metabolite concentration MEcPP [1] | number of fluorescent spots (SlDXS1-GFP aggregates) per chloroplast (SlDXS1-GFP) | leaf phenotype (N. benthamiana leaves) | dimer-to-monomer ratio of SlDXS1 (SlDXS1 [2]) | proportion of EcDXS dimers (EcDXS) | ratio of insoluble (aggregated) to soluble EcDXS protein (EcDXS) | cell growth (OD600) [3] | intracellular DXP levels [3] | intracellular IPP/DMAPP levels [3] | proportion of SlDXS1 dimers (SlDXS1 [4]) | ratio of insoluble (aggregated) to soluble SlDXS1 protein (SlDXS1 [4]) | size of the fluorescent spots (SlDXS1-GFP aggregates) (SlDXS1-GFP; NF 40 μM) | Kd (SlDXS1 [5])
O=CN(O)CCCP(=O)(O)O [FSM, fosmidomycin] | 641.99 pg/mg dry weight | 7.67 pg/mg dry weight | 31.03 pg/mg dry weight | higher amounts | bleaching phenotype | increased | – | – | – | – | – | – | – | – | –
C[C@@](O)(CCO)CC(=O)O [MVA, mevalonic acid] | – | – | – | – | – | – | proportion of dimers decreased | higher ratio of insoluble (aggregated) to soluble | did not show any growth impairment | much lower | markedly increased | proportion of dimers decreased | higher ratio of insoluble (aggregated) to soluble | – | –
CNc1cnn(-c2cccc(C(F)(F)F)c2)c(=O)c1Cl [NF, norflurazon] | 5.73 pg/mg dry weight | 175.33 pg/mg dry weight | 405.61 pg/mg dry weight | lower amounts | bleaching phenotype | decreased | – | – | – | – | – | – | – | larger | –
Cc1ncc(C[n+]2csc(CCO[P@](=O)(O)OP(=O)(O)O)c2C)c(N)n1 [TPP, thiamine diphosphate] | – | – | – | – | – | – | – | – | – | – | – | – | – | – | 4.2 ± 0.7 µM
